Laboratory results from ChEMBL document CHEMBL1157325, “7alpha,20-epoxy-ent-kauranoids from Isodon parvifolius” (J Nat Prod, 2006).

What was measured:
Assay type in all cases: functional, cell-based
[1] = tested on: K562; test: Cytotoxicity against human K562 cells after 72 hrs by SRB assay; settings: K562, 72 h
[2] = tested on: HT-29; test: Cytotoxicity against human HT29 cells after 72 hrs by SRB assay; settings: HT-29, 72 h
How it was run: (§1)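 Adherent tumour cells seeded 24 h before treatment, then exposed continuously to a range of compound concentrations for 72 h. Cells were then fixed and stained with sulforhodamine B to read growth, and IC50 values were derived from the concentration series.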

[3] = tested on: A549; test: Cytotoxicity against human A549 cells after 72 hrs by SRB assay; settings: A549, 72 h; how it was run: as §1

| SMILES | IC50 [1] | IC50 [2] | IC50 [3] |
| --- | --- | --- | --- |
| C=C1C(=O)[C@]23C[C@H]1CC[C@H]2[C@@]12CO[C@@]3(O)[C@@H](O)[C@@H]1[C@@](C)(CO)CC[C@@H]2O [PARVIFOLINE C] | 13.8 µM | – | – |
| C=C1C(=O)[C@]23[C@H](O)[C@H]1CC[C@H]2[C@@]12CO[C@@]3(O)[C@@H](O)[C@@H]1[C@@](C)(CO)CC[C@@H]2O [PARVIFOLINE D] | > 100 µM | > 100 µM | > 100 µM |
| C=C1C(=O)[C@]23C[C@H]1[C@@H](O)C=C2[C@@]12CO[C@@]3(O)[C@@H](O)[C@@H]1C(C)(C)CC[C@@H]2O [PARVIFOLINE F] | > 100 µM | > 100 µM | > 100 µM |
| C=C1[C@@H]2C[C@@H](OC(C)=O)[C@H]3[C@@]45CO[C@@](O)(C(=O)[C@@H]4C(C)(C)CC[C@@H]5OC(C)=O)[C@]3(C2)[C@@H]1OC(C)=O [PARVIFOLINE G] | > 100 µM | > 100 µM | > 100 µM |
| C=C1C(=O)[C@]23C[C@H]1C[C@H](OC(C)=O)[C@H]2[C@@]12CO[C@@]3(O)[C@@H](O)[C@@H]1C(C)(C)CC[C@@H]2O [PARVIFOLINE H] | > 100 µM | > 100 µM | > 100 µM |
| C=C1C(=O)[C@]23C[C@H]1C[C@H](O)[C@H]2[C@@]12CO[C@@]3(O)[C@@H](O)[C@@H]1C(C)(C)CC[C@@H]2OC(C)=O [PARVIFOLINE I] | > 100 µM | > 100 µM | > 100 µM |
| COC[C@H]1C(=O)[C@]23C[C@H]1C[C@H](OC(C)=O)[C@H]2[C@@]12CO[C@@]3(O)[C@@H](O)[C@@H]1C(C)(C)CC[C@@H]2O [PARVIFOLINE J] | > 100 µM | > 100 µM | > 100 µM |
